Structures are written as SMILES.

Data on six compounds can be found in ChEMBL document CHEMBL1149681, “OSW-1 analogues: modification of the carbohydrate moiety” (Bioorg Med Chem Lett, 2007).

Holding throughout (format): functional, cell-based
The test system of one assay is NCI-H460. Description: Antitumor activity against human NCI-H460 cells by methylene blue staining method. The method, boiled down: (§1)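 Cells grown in RPMI1640 with 10% fetal bovine serum, seeded in 96-well plates and cultured overnight at 37 °C, 5% CO2 before serially diluted samples were added. After 3 days of culture, stained 30 min with 0.05% methylene blue in 10 mM Tris pH 8.5, washed with water, dye extracted with 3% HCl, OD660 read. Independent triplicates; IC50 from means. Cisplatin control included in each assay.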

A further assay deals with MDA-MB-231. Nature of the assay: Antitumor activity against human MDA-MB-231 cells by methylene blue staining method. Summed up:
as §1

A further assay concerns T47D. Description: Antitumor activity against human T47D cells by methylene blue staining method. The method, boiled down:
as §1

The next assay deals with A498. Description: Antitumor activity against human A498 cells by methylene blue staining method. Summed up: as §1
In a further assay the test system is PC-3. Nature of the assay: Antitumor activity against human PC3 cells by methylene blue staining method. The method, boiled down: as §1
A further assay has as its system DLD-1. Description: Antitumor activity against human DLD1 cells by methylene blue staining method. The method, boiled down: as §1
A further assay deals with HCT-116. Nature of the assay: Antitumor activity against human HCT116 cells by methylene blue staining method. The method, boiled down:
as §1

The test system of a further assay is UO-31. Nature of the assay: Antitumor activity against human UO31 cells by methylene blue staining method. The method, boiled down: as §1

Turning to `COc1ccc(C(=O)O[C@@H]2CCO[C@H]2O[C@H]2[C@H](OC(C)=O)[C@@H](O[C@H]3C[C@H]4[C@@H]5CCc6cc(O)ccc6[C@H]5CC[C@]4(C)[C@@]3(O)[C@H](C)C(=O)CCC(C)C)OC[C@H]2O)cc1`, the IC50 with NCI-H460 is 5750 nM; in the assay on MDA-MB-231, 18200 nM.

Consider `COc1ccc(C(=O)O[C@H]2[C@H](O[C@H]3[C@H](OC(C)=O)[C@@H](O[C@H]4C[C@H]5[C@@H]6CCc7cc(O)ccc7[C@H]6CC[C@]5(C)[C@@]4(O)[C@H](C)C(=O)CCC(C)C)OC[C@H]3O)OC[C@@H](O)[C@@H]2O)cc1`, for which the IC50 was determined as 710 nM in the assay with T47D; 260 nM with NCI-H460; 680 nM in the assay with MDA-MB-231; 430 nM with A498; 1400 nM in the assay on PC-3; 1180 nM in the assay on DLD-1.

As to `COc1ccc(C(=O)O[C@H]2[C@H](O[C@H]3[C@H](OC(C)=O)[C@@H](O[C@H]4C[C@H]5[C@@H]6CCc7cc(O)ccc7[C@H]6CC[C@]5(C)[C@@]4(O)[C@H](C)C(=O)CCC(C)C)OC[C@H]3F)OC[C@@H](O)[C@@H]2O)cc1`, the IC50 stood at 2810 nM in the assay on T47D; 2590 nM with NCI-H460; 850 nM with MDA-MB-231; 300 nM with A498; 680 nM in the assay on PC-3; 1720 nM with DLD-1. In addition, the IC50 in the assay on HCT-116 amounted to 2900 nM; in the assay with UO-31, 56 nM.

With `COc1cccc2c1C(=O)c1c(O)c3c(c(O)c1C2=O)C[C@@](O)(C(=O)CO)C[C@@H]3O[C@H]1C[C@H](N)[C@H](O)[C@H](C)O1` [DOXORUBICIN], the IC50 with T47D was found to be 27 nM; with NCI-H460, 3.7 nM; in the assay on MDA-MB-231 it was 100 nM; with A498 it was 35 nM; in the assay on PC-3, 200 nM; with DLD-1 it was 100 nM. In addition, the values for the IC50 in the assay on HCT-116 and with UO-31 were 37 nM and 100 nM, respectively.

For `CC(=O)O[C@@H]1[C@@H](O[C@H]2C[C@H]3[C@@H]4CCc5cc(O)ccc5[C@H]4CC[C@]3(C)[C@@]2(O)[C@H](C)C(=O)CCC(C)C)OC[C@@H](O)[C@H]1O[C@@H]1OC[C@@H](O)[C@H](O)[C@H]1O`, the IC50 with NCI-H460 was 9980 nM; in the assay with MDA-MB-231 it was 6940 nM.

For the compound `COc1ccc(C(=O)O[C@H]2[C@H](O[C@@H]3CCO[C@H](O[C@H]4C[C@H]5[C@@H]6CCc7cc(O)ccc7[C@H]6CC[C@]5(C)[C@@]4(O)[C@H](C)C(=O)CCC(C)C)[C@H]3OC(C)=O)OC[C@@H](O)[C@@H]2O)cc1`, the IC50 in the assay with NCI-H460 came to 13700 nM; in the assay with MDA-MB-231 it was 10900 nM.

The term IC50 denotes the concentration that gives 50% inhibition. High values mean a need for much substance, low ones inhibition by little substance.
